The values that follow come from ChEMBL document CHEMBL3421596, “A facile synthesis and microtubule-destabilizing properties of 4-(1H-benzo[d]imidazol-2-yl)-furazan-3-amines” (Eur J Med Chem, 2015).

Molecules are shown by their SMILES.

Holding throughout (type): functional
The test system of experiment [1] is Paracentrotus lividus. Description: Antiproliferative activity in sea urchin embryo assessed as antimitotic activity by measuring cleavage alteration exposed for 8 to 20 mins after fertilization and 45 to 55 mins before first mitotic cycle completion measured 2.5 to […] after fertilization.
The subject of experiment [2] is Paracentrotus lividus. The experiment is described as follows: Antiproliferative activity in sea urchin embryo assessed as antimitotic activity by measuring cleavage arrest exposed for 8 to 20 mins after fertilization and 45 to 55 mins before first mitotic cycle completion measured 2.5 to […] after fertilization.
In experiment [3] the test system is Paracentrotus lividus. Description: Antiproliferative activity in sea urchin embryo assessed as destabilization of microtubule by measuring embryo spinning after 15 mins to 20 hrs.
Experiment [4] in a line: Cytotoxicity against human NCI60 cells assessed as cell growth at 10 uM. To be noted: read-out: Activity. In outline:
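NCI60 panel screened by the NCI Developmental Therapeutics Program at a single 10 µM concentration; mean cell growth percent reported.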

`COc1ccc2[nH]c(-c3nonc3-n3cccc3)nc2c1`: the EC in the experiment with Paracentrotus lividus [1] was 2 µM; with Paracentrotus lividus [2], above 4 µM; in the experiment on Paracentrotus lividus [3], above 4 µM. For the same compound, the growth at 10 µM in experiment [4] came out at 104%.

`Cn1c(-c2nonc2NC(=O)c2ccc(F)cc2)nc2ccccc21`: the growth at 10 µM in experiment [4] amounted to 99.5%.

Turning to `Nc1nonc1-c1nc2ccccc2n1Cc1cc2c(cc1Br)OCO2`, the EC with Paracentrotus lividus [1], in the experiment on Paracentrotus lividus [2] and with Paracentrotus lividus [3] was above 4 µM each time. Also, the growth at 10 µM in experiment [4] was 86.1%.

Turning to `N#CCn1c(-c2nonc2N)nc2ccccc21`, the EC in the experiment on Paracentrotus lividus [1], in the experiment with Paracentrotus lividus [2] and in the experiment on Paracentrotus lividus [3] was above 4 µM in each case. For the same compound, the growth at 10 µM in experiment [4] is 102%.

With `CC(C)(C)c1ccc(Cn2c(-c3nonc3N)nc3ccccc32)cc1`, the EC in the experiment with Paracentrotus lividus [1], in the experiment on Paracentrotus lividus [2] and with Paracentrotus lividus [3] was above 4 µM in each case. In addition, the growth at 10 µM in experiment [4] turned out to be 67.4%.

Turning to `Nc1nonc1-c1nc2ccccc2n1Cc1nnn[nH]1`, the EC in the experiment with Paracentrotus lividus [1], with Paracentrotus lividus [2] and with Paracentrotus lividus [3] was above 4 µM each time. For the same compound, the growth at 10 µM in experiment [4] worked out at 103%.

With `CC(=O)Nc1nonc1-c1nc2ccccc2n1Cc1ccc(Cl)cc1Cl`, the growth at 10 µM in experiment [4] came to 76.7%.

With `CC(=O)Nc1nonc1-c1nc2ccccc2n1Cc1cccc(C(F)(F)F)c1`, the EC in the experiment with Paracentrotus lividus [1], in the experiment on Paracentrotus lividus [2] and with Paracentrotus lividus [3] was above 4 µM each time. For the same compound, the growth at 10 µM in experiment [4] stood at 82.2%.

Regarding `C#CCn1c(-c2nonc2N)nc2ccccc21`, the EC with Paracentrotus lividus [1], in the experiment on Paracentrotus lividus [2] and in the experiment with Paracentrotus lividus [3] was above 4 µM each time. In experiment [4], the growth at 10 µM is 99.6%.

As to `Nc1nc(N)nc(Cn2c(-c3nonc3N)nc3ccccc32)n1`, the EC in the experiment on Paracentrotus lividus [1], in the experiment with Paracentrotus lividus [2] and in the experiment on Paracentrotus lividus [3] was above 4 µM throughout. The growth at 10 µM in experiment [4] came to 102%.

Consider `CC(=O)Nc1nonc1-c1nc2ccccc2n1Cc1ccncc1`, for which the EC was above 4 µM with Paracentrotus lividus [1], above 4 µM in the experiment on Paracentrotus lividus [2] and above 5 µM in the experiment with Paracentrotus lividus [3]. The growth at 10 µM in experiment [4] turned out to be 101%.

In the case of `Nc1nonc1-c1nc2ccccc2n1CC(=O)Nc1ccc(OC(F)(F)F)cc1`, the EC in the experiment on Paracentrotus lividus [1] is 4 µM; in the experiment with Paracentrotus lividus [2], above 4 µM; in the experiment on Paracentrotus lividus [3], above 4 µM. Moreover, the growth at 10 µM in experiment [4] was 105%.

`Nc1nonc1-c1nc2ccccc2n1Cc1ccc(Cl)cc1`: the EC in the experiment on Paracentrotus lividus [1], in the experiment with Paracentrotus lividus [2] and in the experiment with Paracentrotus lividus [3] was above 4 µM each time. For the same compound, the growth at 10 µM in experiment [4] amounted to 85%.

Regarding `Cc1cc(C)cc(NC(=O)Cn2c(-c3nonc3N)nc3ccccc32)c1`, the EC with Paracentrotus lividus [1], with Paracentrotus lividus [2] and in the experiment with Paracentrotus lividus [3] was above 4 µM throughout. In addition, the growth at 10 µM in experiment [4] is 109%.

For the compound `Nc1nonc1-c1nc2ccccc2n1Cc1ccncc1`, the growth at 10 µM in experiment [4] was 97%.

As to `C=CCn1c(-c2nonc2NC(C)=O)nc2ccccc21`, the EC in the experiment on Paracentrotus lividus [1], with Paracentrotus lividus [2] and in the experiment on Paracentrotus lividus [3] was above 4 µM each time. The growth at 10 µM in experiment [4] is 96.5%.

In the case of `O=C(Nc1nonc1-c1nc2ccccc2n1Cc1ccncc1)c1ccncc1`, the EC in the experiment on Paracentrotus lividus [1], with Paracentrotus lividus [2] and in the experiment on Paracentrotus lividus [3] was above 4 µM each time. In experiment [4], the growth at 10 µM was found to be 97.1%.

`Cc1cccc(C)c1NC(=O)Cn1c(-c2nonc2N)nc2ccccc21`: the EC with Paracentrotus lividus [1], with Paracentrotus lividus [2] and in the experiment on Paracentrotus lividus [3] was above 4 µM each time. Further, the growth at 10 µM in experiment [4] was 90.2%.

As for `Nc1nonc1-c1nc2cc(Cl)ccc2[nH]1`, the EC was 2 µM with Paracentrotus lividus [1], above 4 µM with Paracentrotus lividus [2] and above 5 µM in the experiment with Paracentrotus lividus [3]. Also, in experiment [4], the growth at 10 µM is 97.1%.

Regarding `Nc1nonc1-c1nc2c(Cl)cccc2[nH]1`, the EC in the experiment on Paracentrotus lividus [1] was 1 µM; in the experiment with Paracentrotus lividus [2] it was above 4 µM; in the experiment with Paracentrotus lividus [3], above 4 µM. Further, the growth at 10 µM in experiment [4] turned out to be 99.8%.

As for `Cc1ccc(Cn2c(-c3nonc3N)nc3ccccc32)cc1`, the growth at 10 µM in experiment [4] came to 70.4%.

On to `CC(=O)Nc1nonc1-c1nc2ccccc2n1Cc1ccccn1`, for which the EC in the experiment with Paracentrotus lividus [1], in the experiment with Paracentrotus lividus [2] and in the experiment on Paracentrotus lividus [3] was above 4 µM throughout. Moreover, the growth at 10 µM in experiment [4] came to 104%.

Take `CC(=O)Nc1nonc1-c1nc2ccccc2n1Cc1ccc(C#N)cc1`: the EC with Paracentrotus lividus [1], in the experiment with Paracentrotus lividus [2] and in the experiment with Paracentrotus lividus [3] was above 4 µM each time. Moreover, in experiment [4], the growth at 10 µM worked out at 94.1%.

Take `Nc1nonc1-c1nc2cc3ccccc3cc2[nH]1`: the EC in the experiment on Paracentrotus lividus [1] was 0.5 µM; with Paracentrotus lividus [2], 4 µM; with Paracentrotus lividus [3], above 4 µM.

As for `COc1ccc(Cn2c(-c3nonc3N)nc3cc(C(F)(F)F)ccc32)cc1`, the EC with Paracentrotus lividus [1], in the experiment with Paracentrotus lividus [2] and in the experiment on Paracentrotus lividus [3] was above 4 µM in each case. The growth at 10 µM in experiment [4] was 81.1%.

In the case of `CCC(=O)Nc1nonc1-c1nc2ccccc2n1Cc1ccc(F)cc1Cl`, the EC with Paracentrotus lividus [1], with Paracentrotus lividus [2] and in the experiment on Paracentrotus lividus [3] was above 4 µM throughout. The growth at 10 µM in experiment [4] was 64.5%.

For the compound `Nc1nonc1-c1nc2ccccc2n1Cc1ccccn1`, the EC is 2 µM with Paracentrotus lividus [1], above 4 µM in the experiment with Paracentrotus lividus [2] and above 4 µM with Paracentrotus lividus [3]. Moreover, the growth at 10 µM in experiment [4] stood at 89.3%.

Regarding `N#Cc1ccc(Cn2c(-c3nonc3N)nc3ccccc32)cc1`, the results for the EC in the experiment with Paracentrotus lividus [1], in the experiment on Paracentrotus lividus [2] and in the experiment on Paracentrotus lividus [3] were 4 µM, above 4 µM and above 4 µM, respectively. Besides, the growth at 10 µM in experiment [4] turned out to be 79.8%.

Take `Cc1ccc(NC(=O)Cn2c(-c3nonc3NC(=O)c3ccc(F)cc3)nc3ccccc32)cc1F`: the growth at 10 µM in experiment [4] stood at 71.8%.

Take `Nc1nonc1-c1nc2ccccc2n1CC(=O)NCc1ccc(F)cc1`: the EC with Paracentrotus lividus [1] is 4 µM; with Paracentrotus lividus [2], above 4 µM; with Paracentrotus lividus [3] it was above 4 µM. In addition, the growth at 10 µM in experiment [4] turned out to be 102%.

Consider `CCOc1ccc(Cn2c(-c3nonc3N)nc3ccccc32)cc1OCC`, for which the EC with Paracentrotus lividus [1], with Paracentrotus lividus [2] and in the experiment on Paracentrotus lividus [3] was above 4 µM throughout. For the same compound, in experiment [4], the growth at 10 µM is 81%.

With `Nc1nonc1-c1nc2ccccc2n1Cc1c(F)cccc1Cl`, the EC in the experiment on Paracentrotus lividus [1], in the experiment on Paracentrotus lividus [2] and in the experiment with Paracentrotus lividus [3] was above 4 µM throughout. Besides, the growth at 10 µM in experiment [4] was determined as 91.9%.

Take `Nc1nc(Cn2c(-c3nonc3N)nc3ccccc32)nc(N2CCCCC2)n1`: the values for the EC with Paracentrotus lividus [1], in the experiment on Paracentrotus lividus [2] and in the experiment with Paracentrotus lividus [3] were 4 µM, above 4 µM and above 4 µM, respectively. Moreover, the growth at 10 µM in experiment [4] is 87.7%.

In the case of `COc1ccc(Cn2c(-c3nonc3NC(C)=O)nc3ccccc32)cc1`, the EC in the experiment with Paracentrotus lividus [1], in the experiment on Paracentrotus lividus [2] and with Paracentrotus lividus [3] was above 4 µM in each case. In addition, the growth at 10 µM in experiment [4] worked out at 85%.

On to `Nc1nonc1-c1nc2cc(F)ccc2[nH]1`, for which the EC in the experiment with Paracentrotus lividus [1] was 2 µM; with Paracentrotus lividus [2], above 4 µM; in the experiment on Paracentrotus lividus [3] it was above 5 µM. In addition, in experiment [4], the growth at 10 µM is 97.8%.

Take `Nc1nonc1-c1nc2ccccc2n1CCO`: the growth at 10 µM in experiment [4] is 102%.

On to `CC(=O)Nc1nonc1-c1nc2ccccc2n1Cc1ccc(C(C)(C)C)cc1`, for which the growth at 10 µM in experiment [4] came out at 73.5%.
